# NLRP3 yeast inh: NALP3 inhibition in yeast; inhibition, % at 10 µM; AID 2825; 0.39% of 330,000 active; Yeast reconstituted NLRP3/ASC/caspase-1, beta-gal luminescence, 24 h;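 active means inhibition of 50% or more; inactive means inhibition below 50%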;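 further: plate controls were induced DMSO wells for no effect and uninduced yeast grown without galactose for full effect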
# CSC inhib: blocks cancer stem cells | cancer stem cell-like cells viability, luminescence | inhibition, % at 7.5 µM | 1.1% of 300,000 active; in the data active means inhibition above about 75%; inconclusive means no clear call, values can overlap the other calls; tested in HMLE shEcad cells
# T cruzi repl: blocks replication of Trypanosoma cruzi. T. cruzi beta-gal in NIH3T3, luminescence, 90 h. inhibition, % (no concentration beside the values). 1.4% of 300,000 active. AID 1885;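 active means mean inhibition across valid replicates above about 55%, limit read from the data; inconclusive means mean below that limit but half or more replicates reach it; inactive means mean below it, under half of replicates reach it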;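 further: signal also drops with host cell toxicity which is not excluded here; 0% = plate median of DMSO wells and 100% = zero luminescence signal; higher percent means less beta-gal luminescence so fewer parasites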
#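 Test system: β-gal T. cruzi (Tulahuen C4) inside NIH/3T3 cells / Quantity: 5,000 cells/well / Measured by: luminescence from GalScreen with 0.05% NP40, read after 60 min / Medium: DMEM plus 2% FBS / Measure: parasite load inhibition, % / Reagent: Tulahuen C4 trypomastigotes, 5000/well / Schedule: co-culture of at least 90 h after 3 h attachment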
# Calb FLC: affects C. albicans growth with fluconazole; C. albicans CaCi-2 + fluconazole, Alamar Blue growth, 48 h; 0.57% of 300,000 active; growth inhibition, % (no concentration beside the values); AID 1979;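 active means growth inhibition above about 58% in most replicates, limit read from the data, passing the limit was not always enough; inconclusive means exactly half the replicates above a set limit; inactive means most replicates below a set limit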;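 further: all wells also contain fluconazole at 8 µg/ml as a sub-toxic cotreatment; 0% = median of DMSO wells and 100% = median of geldanamycin control wells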
# Mdm2-MdmX inh: inhibitors of human Mdm2/MdmX interaction | inhibition, % at 8 µM | O15151+Q00987 | 3% of 330,000 active | AID 485346 | SaOS-2 split-luciferase Mdm2/MdmX complementation, luminescence;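 active means inhibition of at least 50% at 8 µM in the primary screen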
# Target sequence (O15151 whole entry, looked up): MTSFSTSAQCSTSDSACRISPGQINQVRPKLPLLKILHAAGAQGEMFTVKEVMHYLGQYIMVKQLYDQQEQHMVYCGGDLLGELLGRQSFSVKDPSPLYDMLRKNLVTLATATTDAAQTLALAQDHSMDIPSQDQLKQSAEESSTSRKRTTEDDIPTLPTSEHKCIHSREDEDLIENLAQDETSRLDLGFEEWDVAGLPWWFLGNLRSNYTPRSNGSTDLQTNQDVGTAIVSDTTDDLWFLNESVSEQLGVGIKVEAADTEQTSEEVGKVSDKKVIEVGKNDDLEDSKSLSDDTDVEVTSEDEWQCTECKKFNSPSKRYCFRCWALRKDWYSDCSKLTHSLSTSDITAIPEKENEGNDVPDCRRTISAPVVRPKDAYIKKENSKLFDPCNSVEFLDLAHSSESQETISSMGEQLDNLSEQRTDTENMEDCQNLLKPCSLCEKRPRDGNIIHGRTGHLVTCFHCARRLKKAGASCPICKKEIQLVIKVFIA
# Target sequence (Q00987 whole entry, looked up): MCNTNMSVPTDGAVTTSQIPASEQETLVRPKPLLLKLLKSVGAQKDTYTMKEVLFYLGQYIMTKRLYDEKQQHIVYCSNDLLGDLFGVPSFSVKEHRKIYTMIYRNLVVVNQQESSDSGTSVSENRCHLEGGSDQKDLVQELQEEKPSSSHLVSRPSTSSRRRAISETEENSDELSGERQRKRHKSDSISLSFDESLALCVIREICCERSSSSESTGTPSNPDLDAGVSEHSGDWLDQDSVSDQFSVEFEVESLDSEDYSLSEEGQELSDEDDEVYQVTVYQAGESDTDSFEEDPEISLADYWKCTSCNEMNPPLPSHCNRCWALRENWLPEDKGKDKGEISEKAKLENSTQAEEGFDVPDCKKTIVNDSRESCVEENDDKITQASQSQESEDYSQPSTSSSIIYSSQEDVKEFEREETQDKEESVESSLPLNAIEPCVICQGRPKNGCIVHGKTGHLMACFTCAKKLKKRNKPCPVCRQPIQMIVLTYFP
# Beta apoptosis: blocks beta cell apoptosis. 0.8% of 300,000 active. protection from apoptosis, % (test concentration not listed). INS-1E cytokine-induced death, ATP luminescence, 48 h; percent of positive-control rescue, neutral wells zero;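 active means Every replicate reaches about 75%, or at least half do and their mean reaches it too, limit read from the data; inconclusive means At least half of replicates reach the limit but their mean does not; inactive means Under half of replicates reach the limit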;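 further: 0% = cytokine-treated negative control wells and 100% = positive control rescue; higher means more ATP so stronger rescue from cytokine killing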
# Mdm2-MdmX conf: human Mdm2/MdmX binding inhibition, confirmed | shares compounds with Mdm2-MdmX inh | luminescent assay | inhibition, % at 8 µM | 55% of 10,000 active | AID 489028; in the data active means inhibition above about 40%
# Full FLuc ctr: full-length luciferase inhibition in Mdm2/MdmX counter-screen; AID 504607; inhibition, % at 8 µM; shares compounds with Mdm2-MdmX inh; 77% of 6,200 active; SaOS-2 full-length luciferase counterscreen, luminescence;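 active means mean inhibition at 8 µM reaching about 37%, which flags the compound as non-specific, limit read from the data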;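 further: p53-null SaOS-2 cells with luciferase driven by a doxycycline-inducible promoter; compound on cells about two nights before reading with doxycycline added after day one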
# An asterisk follows results filed as active; ? = inconclusive; . = no result given. Rows were chosen to be rich in hits. Some 5.3% of all compounds tested hit in one or more screens of this group.
SMILES,NLRP3 yeast inh,CSC inhib,T cruzi repl,Calb FLC,Mdm2-MdmX inh,Beta apoptosis,Mdm2-MdmX conf,Full FLuc ctr
N/C(=N\OC(=O)c1ccc(F)cc1)c1ccc(Br)cc1,20.2,-2.1,7.3,-8.7,50.7*,1.2,-10.8,.
Cc1cccn2c(=O)c(/C=C(\C#N)C(=O)NCc3ccccc3)c(N3CCC(C(N)=O)CC3)nc12,15.2,-15.2,-6.0,-18.1,63.7*,-1.0,0.9,.
COc1ccc(C(=O)N/N=C/c2cc3ccccc3[nH]c2=S)cc1,6.9,3.2,-1.7,-3.0,2.1,5.1,.,.
O=C(Nc1cccnc1)c1ccc(COc2cc(Cl)ccc2Cl)o1,15.6,72.0,-14.2,-6.7,0.4,-3.8,.,.
CCN(CC)Cc1cc2[nH]c3c4ccc(Cl)cc4ncc3c2cc1OC,9.8,.,61.8*,-22.7,54.0*,.,24.0,.
COc1cc(Nc2nc(-c3ccccc3)c3cc(C)ccc3n2)cc(OC)c1OC,4.0,?,26.4,26.3,56.2*,6.6,23.6,.
COC(=O)c1ccccc1NC(=O)Nc1cccc(C)n1,-0.9,-14.8,-7.7,-10.4,-26.5,-12.8,.,.
COc1ccc2sc(-c3ccccc3OC)c(-c3ccc(OCCN4CCOCC4)cc3)c2c1,.,.,.,.,30.2,.,.,.
Cc1cc(NC(=O)c2cc(-c3ccc(O)cc3)on2)no1,23.4,25.4,12.8,-4.8,-47.2,-0.8,.,.
Cc1cc(C)c(OCCCCNCc2ccccc2)c(Cl)c1,23.7,50.9,44.9,-29.0,51.4*,3.3,40.2*,67.9*
O=C1Cc2ccccc2C(=O)N1Cc1cccc(Cl)c1,.,-3.1,-6.5,-2.1,.,-2.5,.,.
COc1ccc(C(=O)N2CCN(c3ncnc4c(-c5ccccc5)nsc34)CC2)cc1,.,.,27.3,-4.1,.,.,.,.
Cc1ccc2nc3sc(C(=O)N4CCOCC4)c(N)c3cc2c1,5.3,-9.6,11.8,-0.6,58.7*,-6.3,60.8*,103.4*
Cc1cccc(C(=O)O/N=C(\N)c2ccccn2)c1,31.2,-5.4,-6.0,-3.3,65.1*,9.7,63.0*,99.6*
Cc1cc(Br)cc2c1N(C)C(=O)C2(c1ccc(O)cc1)c1ccc(O)cc1,22.5,20.8,22.2,33.9,11.7,-2.2,.,.
CC1C/C(=C/c2ccncc2)C(=O)/C(=C/c2ccncc2)C1 (stereo not given),27.5,77.5*,38.2,1.2,99.0*,111.9*,99.2*,51.2*
CN(C)c1nc(N/N=C\c2ccc(Cl)c([N+](=O)[O-])c2)nc(Nc2ccc(F)cc2)n1,45.8,48.4,38.8,18.5,72.4*,-0.2,14.1,.
CCCC(=O)N/N=C1\CS(=O)(=O)N(C)c2ccsc21,-26.1,-5.3,3.8,28.4,5.5,-1.0,.,.
COc1ccc(Nc2c3ccccc3nc3ccccc23)cc1,6.8,50.4,40.2,11.6,25.9,71.5,.,.
CC(=O)c1ccc(N2CCN(c3ccc4cc(S(=O)(=O)N5CCC(C)CC5)ccc4n3)CC2)cc1,2.3,.,-9.3,-8.3,61.4*,22.8,-2.1,.
O=c1cc(C(Cl)(Cl)Cl)oc2c1ccc1ccccc12,21.6,116.4*,69.0*,39.0,97.8*,72.7,86.0*,51.6*
CCC(=O)N/C(N)=N/c1nc(C)c2cc(C)c(C)cc2n1,16.3,44.0,43.4,-3.8,74.3*,30.7,57.4*,69.2*
N#C/C(C(=O)NCc1ccccc1)=C1/N=C(NC(=O)c2ccco2)c2ccccc21,12.1,14.6,-0.4,6.3,65.3*,-2.1,10.3,.
COc1ccc(-c2csc(NC(=S)NC(=O)c3ccccc3)n2)cc1Br,16.7,.,39.9,-0.6,55.5*,.,38.4,85.0*
COc1ccc(-c2cc(C)no2)cc1S(=O)(=O)N1CCN(c2cccc(C)c2)C(C)C1 (stereo not given),-7.1,-1.2,12.9,7.7,52.9*,10.3,45.0*,61.4*
SMILES,NLRP3 yeast inh,CSC inhib,T cruzi repl,Calb FLC,Mdm2-MdmX inh,Beta apoptosis,Mdm2-MdmX conf,Full FLuc ctr
Cn1c(SCC(=O)N2CCOCC2)nc2c(c1=O)SCC2,6.9,-5.5,-1.2,4.4,-24.3,-5.5,.,.
Cc1cccc2cc(C#N)c(SCCN3CCCCC3)nc12,-4.1,0.5,35.6,-5.9,-0.4,36.7,.,.
CCc1ccc(CN2CCC(n3nccc3NC(=O)c3ccc4c(c3)OCO4)CC2)cc1,21.8,-9.7,37.3,-5.2,45.3,-1.9,.,.
COc1ccc(CCn2c(C)c(C(C)=O)c(C(C)=O)c2C)cc1OC,-4.5,-2.5,-6.4,-18.9,-11.3,-5.1,.,.
CCCNCc1cc(Br)ccc1OCC(=O)NCCc1ccccc1,5.4,.,5.1,11.2,2.4,.,.,.
Cc1ccc(C(=O)c2cc([N+](=O)[O-])ccc2N2CCCCC2)c(C)c1,5.3,-5.0,4.3,-0.9,54.6*,65.1,67.4*,124.8*
NC(=S)NNC(=O)/C(=C/c1ccc(Br)cc1)NC(=O)c1ccccc1,26.9,-5.5,3.8,6.6,27.1,1.0,.,.
CCOC(=O)c1c2c(n(C)c1C)C(=O)C(=O)c1ccc(Br)cc1-2,5.0,121.4*,-16.7,-33.0,95.0*,57.2,98.0*,48.4*
Cc1nnc(NC(=O)CN2CC(C)OC(C)C2)s1 (stereo not given),6.5,-12.0,3.6,1.8,-1.9,1.1,.,.
CC(c1ccco1)N(C(=O)C12CC3CC(CC(C)(C3)C1)C2)c1ccccn1 (stereo not given),8.4,-6.0,15.0,5.1,30.0,.,.,.
CN(C)CCN(C(=O)c1ccc(C(=O)c2ccccc2)cc1)c1nc2cc3c(cc2s1)OCO3,16.1,-2.5,23.8,1.7,-21.0,-14.2,.,.
Cc1ccc(NC(=O)Cn2nnc(C(=O)NCc3cccs3)c2N)c(C)c1,-14.7,-12.8,-15.3,12.1,69.0*,.,23.0,.
